Data from PubChem BioAssay AID720717 (ICCB-Longwood Screening Facility, Harvard Medical School, 2013).
Values joined by “and” are separate entries in the source; they are usually repeats but may differ in a detail not shown here. Equal entries are not always repeated. Hit rate of the full screen: of about 51,000 compounds, about 150 (0.29%) were called active.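 The calls were made as follows: active = both repeat wells score below -2 in polarization z-score versus plate sample wells, excluding overly bright wells; inactive = the rest.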 The entries come from a sample that favours actives as a whole.

The molecules below were run on LANA (ORF73) N-terminal peptide binding to nucleosomes, Human herpesvirus 8 (assay: inhibitors of KSHV LANA-nucleosome binding, primary screen, biochemical, fluorescence polarization, FITC-LANA1-23, chicken nucleosomes (AID 720717)). Settings: FITC-LANA1-23 / chicken nucleosome fluorescence polarization; stronger effect = lower value.
Outline: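 Material: Purified chicken nucleosomes with FITC-labelled LANA N-terminal peptide (1-23) | Reagent: 50 nM FITC-LANA1-23 probe | Medium: TEN-BT buffer, pH 7.5 | Times: 10–45 min incubation at room temperature | Detection: Fluorescence polarization | Replication: Duplicates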

z-score, inactive:
Cc1cc(-c2ccc(S(=O)(=O)NC3CCCc4ccccc43)s2)n[nH]1 (centres undefined) 0.15
Cc1ccc(-c2nc3ccccc3[nH]2)cc1NC(=O)C(C)C -0.762
CS(=O)(=O)C1=NSC2=NC(=O)/C(=C\c3ccco3)C(=N)N21 -0.748
CC(CC(=O)NN)C1(O)CCCCC1 (centres undefined) 0.05
CCN(Cc1ccccc1)C(=O)C1CCN(Cc2cc(Br)c(O)c(OC)c2)CC1 -0.834
Cc1cc(C)nc(-n2nc(C)c3c2N(C)C(=O)CC3c2ccccc2Cl)n1 (centres undefined) 0.097
COc1ccc(C2C3=C(CCCC3=O)N(CC(=O)O)C3=C2C(=O)CCC3)cc1 1.54
CCc1ccc(C(c2c(C)[nH][nH]c2=O)C(C#N)C#N)cc1 (centres undefined) 0.261
O=C1c2ccccc2C(=O)N1CNc1ccc(I)cc1 -0.239
O=C(CSc1ncccn1)N1CCCC1 -0.327
Cc1ccc(C2=Nc3ccccc3N(CC(=O)Nc3ccc4c(c3)OCO4)C(=O)C2)cc1 -1.02
COc1cc(Br)cc(/C=N/O)c1O -0.372
O=C(c1cnc2sc(N3CCCCC3)nn2c1=O)N1CCCC1 -0.108
COc1ccc(CNC(=O)NC2CCN(S(=O)(=O)c3ccc(OC)cc3)CC2)cc1 0.0685
COc1cc(-c2nc3ccccn3c2NC2CCCC2)ccc1O -0.532
CC(C)(Oc1ccc(Cl)cc1)C(=O)Nc1ccc2oc(-c3cccnc3)nc2c1 0.188
Cc1cc(C)c2nc(C(F)(F)F)nc(NCc3ccc4c(c3)OCO4)c2c1 2.86
COC(=O)c1ccccc1NC(=O)C(F)(F)F -0.55
CN1C(C)(C)CC(NC(=O)Nc2ccc(F)cc2)CC1(C)C 0.033
CC(=O)N1CCC(N(c2ccc3c(c2)OCO3)S(=O)(=O)c2ccccc2)CC1 0.764
O=C(Nc1ccc(-c2cn3cccnc3n2)cc1)C1CCCC1 0.642
Cc1ccc(C(=O)Nc2nc3ccc(S(N)(=O)=O)cc3s2)cc1C -0.589
COCCNC(=O)c1cccc(OC(C)C)c1 0.494
O=C(C1CCN(Cc2cnn(-c3ccccc3)c2-n2cccc2)CC1)N1CCC2(CC1)OCCO2 0.0245
CCCNC(=O)c1cc2c(Cl)ccc3c2n1CCO3 -0.473
O=C1CCC(=O)N1C(c1ccccc1)c1ccccc1 -0.605
N#CCn1cc(C(=O)C(F)(F)F)c2ccccc21 0.359
Cc1ccc2c(n1)sc1c(=O)n(-c3ccccc3)nnc12 0.192
CN(Cc1ccccc1)C1(O)C(=O)Nc2c(C(F)(F)F)cccc21 (centres undefined) 0.254
COC(=O)c1ccc(NS(=O)(=O)c2cc(C(=O)OC)n(C)c2)cc1 -0.537
COc1ccc(NC(=O)c2cn(-c3ccccc3)nc2SC)cc1 -0.623
Cc1[nH][nH]c(=O)c1C(c1cccc(Cl)c1)C(C#N)C#N (centres undefined) -0.349
CCC(=O)N1CCc2cc(S(=O)(=O)NCC(OC)OC)ccc21 0.461
Cc1ccc(C(=O)NC(C(=O)O)c2ccccc2)cc1 (centres undefined) 0.558
O=c1[nH]cc(S(=O)(=O)N2CCc3ccccc32)c(=O)[nH]1 -0.177
C[C@]12CCC(=O)C=C1C=CC1C2CC[C@@]2(C)C1CC[C@@]21CCC(=O)O1 (some centres undefined) 0.0125 and 0.276
Cc1ccc(Cn2cc(C(=O)Nc3cccnc3)ccc2=O)cc1 -0.673
COC(=O)c1nnn(-c2nonc2N)c1CN1C(=O)c2ccccc2C1=O -0.366
S=C(NCc1ccco1)Nc1nn(Cc2ccc(Cl)cc2Cl)cc1Cl 1.51
Clc1cccc(Nc2nc3ccccc3c3nncn23)c1 -0.519
COc1cccc(/C=N/NC(=O)c2cccc(C)c2)c1O -0.518
O=C1C2C3C=CC(C3)C2C(=O)N1C1CC2CCC1C2 (centres undefined) -0.407
CCOC(=O)c1nn(-c2ccccc2)c(C(=O)OCC)c1N(C(=O)CC)C(=O)CC -0.275
Cc1sc2nc(C)n(NC(N)=O)c(=O)c2c1C 0.328
Cc1nc(CC(=O)Nc2cccc(Cl)c2)cs1 -0.419
C=CCOC(=O)c1cc(-c2ccc(/C=C3/NC(=S)NC3=O)o2)ccc1Cl 0.594
O=C(Cc1ccccc1)n1nc(-c2ccco2)nc1NCc1ccccc1 0.165
Cc1cc(NCc2cccnc2)no1 -0.669
O=C1NN=C(Cc2ccccc2)C1CCO (centres undefined) -1.42
CN(C)CCC(O)c1cc(Cl)sc1Cl (centres undefined) 0.472
CCN(CC)S(=O)(=O)c1ccc2c(c1)CC(C)N2C(=O)C1CC1 (centres undefined) 1.02
CCN(CC)S(=O)(=O)c1c(C)nn(S(=O)(=O)c2ccccc2)c1C 1.21
CN(C)C(CNC(=O)c1cc2ccccc2oc1=O)c1ccco1 (centres undefined) -0.421
O=C(Nc1ccc(Cl)cc1)Nc1cc(C(=O)NCC2CCCO2)ccc1N1CC2CC(C1)c1cccc(=O)n1C2 (centres undefined) 0.571
COc1ccc(CCN(C)C2CCNCC2)cc1OC -0.052
Cc1nnc(NC2CC2)c2c1nnn2Cc1ccc(F)cc1 0.653
COc1ccc(CCN2C(=O)CSC2c2ccc3cccc(O)c3n2)cc1OC (centres undefined) 1.12
Cc1ccsc1/C=N/c1sc2c(c1C#N)CCCC2 -0.764
Cc1ccc(C(CC(=O)O)c2ccccc2)c(O)c1 (centres undefined) 0.53
O=C(O)c1ccc(Sc2ccccc2C(=O)O)c(C(=O)O)c1 0.129
O=C(CSc1nc2ncccc2o1)NCc1ccco1 0.0485
NCc1cc(C2CC2)n[nH]1 -0.734
CC1=CC(C)C2(COC(CN3CCCCC3)OC2)C(C)C1 (centres undefined) -0.0595
COc1cccc(N2C(=O)C=CC2=O)c1 0.499
